The results in this text go back to PubChem BioAssay.

Structures are written as SMILES. Active and inactive are the calls of the source.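 The calls were made as follows, unless noted: active = viability at or below 10% of carrier control in both of two separate runs; inconclusive = viability at or below 10% in only one of the two runs; inactive = the rest.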

A short description of assay [1]: reduced viability of SK-BR-3 breast cancer cells – cell-based, 24 h, human, pilot screen (AID 572).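 Also: compound exposure lasted between 18 and 24 h rather than exactly 24 h; 100% = carrier-treated control wells.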 The settings on record: SK-BR-3 viability, CellTiter-Glo luminescence, at 10 µM, stronger effect = lower value. (In general: In ATP-based viability assays light output follows the ATP content of the culture.)
Assay [2] in a line: HUVEC growth inhibition – cell-based, human, primary screen (AID 575;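 active = viability at or below 30% in both replicate assays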;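 also: 100% = median of untreated cell wells with 0.1% DMSO on each plate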). The settings on record: HUVEC proliferation, CellTiter-Glo luminescence, 72 h; at 10 µM; stronger effect = lower value. In a few lines:
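Material: primary human umbilical vein endothelial cells / Schedule: 72 h exposure, 37 °C, 5% CO2, 30 min RT equilibration / Signal: ATP-based CellTiter-Glo luminescent read / Read-out basis: percent of median DMSO-control luminescence / Control set: 32 DMSO-only cell-control wells (high), 32 MePR drug-control wells (low) per plate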

Assay [3] can be described thus: H69AR cell proliferation blockers – human, duplicate replicates, primary screen (AID 580;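 active = viability at or under a set limit in both replicates, limit being median viability minus 3 SD, cut at about 48% in these data, passing the limit was not always enough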;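 also: 100% = mean luminescence of untreated wells and 0% = no signal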). The settings on record: H69AR lung tumor cells viability, ATP luminescence, 72 h; at 10 µM; stronger effect = lower value.
Assay [4] can be described thus: MRP1 drug-resistance reversers in H69AR cells – cell-based, doxorubicin co-treatment, pilot screen (AID 601;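 active = viability loss from added drug above about 55%, and viability with drug at most 40%, in both replicates, limit read from the data, passing the limit was not always enough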). The following applies: CellTiter-Glo, 72 h, at 10 µM; for differential viability (reversal): stronger effect = higher value.
Assay [5] in a line: yeast transport mutant growth inhibition pilot in 384-well plates, post-Golgi transport modulator project (AID 636; in the data active = inhibition above about 31%). The following applies: absorbance 615 nm, about 18 h, stronger effect = higher value.
A short description of assay [6]: growth suppression of yeast trafficking mutant, preliminary HTS, modulators of trafficking downstream of Golgi apparatus project, 1536-format plate, OD 615 nm (AID 637; in the data active = inhibition above about 30%). The settings on record: yeast transport mutant growth, absorbance 615 nm, 18 h; stronger effect = higher value.
Where [7] appears, read: H69AR cells + 2 uM doxorubicin, measured here: viability with 2 uM doxorubicin, stronger effect = lower value.
Where [8] appears, read: H69AR cells, compound alone cytotoxicity.

As a reminder, the viability is a read-out of living cells in per cent, often relative to untreated cells. Usually inhibition stands for the change of the read-out against control, counted positive when it falls. `COc1ccc(C(c2nnnn2C2CCCC2)N2CCC(C)CC2)c(OC)c1` (centres undefined): the viability in assay [1] was 154% (inactive); in assay [2], 91.4% (inactive); in assay [3] it was 87.8% (inactive); in assay [4] (setting [7]) it was 96.7%; in assay [4] (setting [8]), 87.8%. For the same compound, the differential viability (reversal) in assay [4] (H69AR cells + 2 uM doxorubicin) is -8.92% (inactive). In addition, the figures for the inhibition in assay [5] and in assay [6] were -0.26% (inactive) and -3.28% (inactive), respectively.
With `COc1ccc(-n2nnnc2SCC(=O)c2ccc(O)c(O)c2)cc1`, the viability was 74% (inactive) in assay [1]; 58.6% (inactive) in assay [2]; 34.7% (active) in assay [3]; 76.6% in assay [4] (setting [7]); 34.7% in assay [4] (setting [8]). In addition, the differential viability (reversal) in assay [4] (H69AR cells + 2 uM doxorubicin) was -41.9% (inactive). Besides, the inhibition in assay [5] was -5.89% (inactive); in assay [6], -1.45% (inactive).
Consider `c1ccc(-c2ccc(-c3ccccn3)nn2)nc1`, for which the viability in assay [1] is 112% (inactive); in assay [2], 55.3% (inactive); in assay [3], 59.4% (inactive); in assay [4] (setting [7]), 69.5%; in assay [4] (setting [8]), 59.4%. Besides, the differential viability (reversal) in assay [4] (H69AR cells + 2 uM doxorubicin) was -10.1% (inactive). The inhibition in assay [5] is -6.27% (inactive); in assay [6], -0.63% (inactive).
Take `CCN(CC)C(=O)c1ccc(O)c(OC)c1`: the viability in assay [1] is 100% (inactive); in assay [2], 90.7% (inactive); in assay [3], 101% (inactive); in assay [4] (setting [7]) it was 101%; in assay [4] (setting [8]) it was 101%. Also, the differential viability (reversal) in assay [4] (H69AR cells + 2 uM doxorubicin) was 0.23% (inactive). The inhibition in assay [5] is -4.94% (inactive); in assay [6] it was -5% (inactive).
Take `COc1ccc(-c2ccc(-c3nnn(CC(C)=O)n3)cc2)cc1`: the viability was 118% (inactive) in assay [1]; 105% (inactive) in assay [2]; 76.9% (inactive) in assay [3]; 73.6% in assay [4] (setting [7]); 76.9% in assay [4] (setting [8]). Besides, the differential viability (reversal) in assay [4] (H69AR cells + 2 uM doxorubicin) is 3.31% (inactive). Further, the figures for the inhibition in assay [5] and in assay [6] were -4.16% (inactive) and -9.02% (inactive), respectively.
On to `Cc1cc(C(=O)NCc2cccnc2)no1`, for which the viability in assay [1] is 77% (inactive); in assay [2] it was 108% (inactive); in assay [3], 99.2% (inactive); in assay [4] (setting [7]), 93%; in assay [4] (setting [8]), 99.2%. Also, the differential viability (reversal) in assay [4] (H69AR cells + 2 uM doxorubicin) was 6.27% (inactive). Moreover, the values for the inhibition in assay [5] and in assay [6] were -4.52% (inactive) and 1.61% (inactive), respectively.
On to `Fc1cccc(Nc2cc(-n3cccn3)ncn2)c1`, for which the viability is 95% (inactive) in assay [1]; 72.5% (inactive) in assay [2]; 89.6% (inactive) in assay [3]; 94.3% in assay [4] (setting [7]); 89.6% in assay [4] (setting [8]). Besides, the differential viability (reversal) in assay [4] (H69AR cells + 2 uM doxorubicin) was -4.63% (inactive). In addition, the figures for the inhibition in assay [5] and in assay [6] were -7.81% (inactive) and -4.76% (inactive), respectively.
On to `CCN(CC)C(=O)C1CCN(CC2CC=CCC2)CC1` (centres undefined), for which the viability in assay [1] is 97% (inactive); in assay [2], 109% (inactive); in assay [3], 94.8% (inactive); in assay [4] (setting [7]), 98.7%; in assay [4] (setting [8]), 94.8%. The differential viability (reversal) in assay [4] (H69AR cells + 2 uM doxorubicin) is -3.97% (inactive). In addition, the inhibition in assay [5] was -2.93% (inactive); in assay [6], -2.91% (inactive).
As to `CC(O)c1cc2c(cc1NC(=O)c1cnn3c1NC(c1ccco1)CC3C(F)(F)F)OCO2` (centres undefined), the viability in assay [1] was 93% (inactive); in assay [2] it was 97.2% (inactive); in assay [3], 86.3% (inactive); in assay [4] (setting [7]) it was 85.9%; in assay [4] (setting [8]), 86.3%. Moreover, the differential viability (reversal) in assay [4] (H69AR cells + 2 uM doxorubicin) is 0.405% (inactive). The inhibition was 0.65% (inactive) in assay [5] and -1.97% (inactive) in assay [6].
Regarding `CC(=O)Nc1c(O)[nH]c2ccccc12`, the viability in assay [1] was 105% (inactive); in assay [2] it was 102% (inactive); in assay [3] it was 93.6% (inactive); in assay [4] (setting [7]), 94.7%; in assay [4] (setting [8]), 93.6%. The differential viability (reversal) in assay [4] (H69AR cells + 2 uM doxorubicin) is -1.07% (inactive). Further, the inhibition in assay [5] is -8.49% (inactive); in assay [6], 6.36% (inactive).
`CCCN(CCC)C(=O)C(CCC(=O)O)NC(=O)c1ccccc1` (centres undefined): the viability in assay [1] was 108% (inactive); in assay [2] it was 94.9% (inactive); in assay [3], 105% (inactive); in assay [4] (setting [7]), 95.9%; in assay [4] (setting [8]), 105%. For the same compound, the differential viability (reversal) in assay [4] (H69AR cells + 2 uM doxorubicin) is 9.32% (inactive). In addition, the inhibition was -5.32% (inactive) in assay [5] and 2.33% (inactive) in assay [6].
On to `COC(=O)c1ccccc1NC(=O)c1cnc2sccn2c1=O`, for which the viability in assay [1] is 110% (inactive); in assay [2], 87.9% (inactive); in assay [3] it was 104% (inactive); in assay [4] (setting [7]), 95.5%; in assay [4] (setting [8]), 104%. Moreover, the differential viability (reversal) in assay [4] (H69AR cells + 2 uM doxorubicin) is 8.43% (inactive). In addition, the figures for the inhibition in assay [5] and in assay [6] were -3.6% (inactive) and -0.91% (inactive), respectively.
Take `Cc1ccc(-c2ccc(SCC(=O)Nc3nonc3C)nn2)cc1`: the viability in assay [1] was 94% (inactive); in assay [2], 81.8% (inactive); in assay [3], 88.8% (inactive); in assay [4] (setting [7]) it was 93.5%; in assay [4] (setting [8]), 88.8%. In addition, the differential viability (reversal) in assay [4] (H69AR cells + 2 uM doxorubicin) is -4.68% (inactive). Also, the inhibition in assay [5] is -7.57% (inactive); in assay [6] it was -0.55% (inactive).
Take `O=C(NCCCN1CCN(Cc2ccccc2)CC1)C1CCN(c2nnc(-n3cccc3)s2)CC1`: the viability in assay [1] was 118% (inactive); in assay [2], 97.1% (inactive); in assay [3], 88.7% (inactive); in assay [4] (setting [7]), 84.4%; in assay [4] (setting [8]), 88.7%. For the same compound, in assay [4] (H69AR cells + 2 uM doxorubicin), the differential viability (reversal) was 4.26% (inactive). The inhibition is -4.93% (inactive) in assay [5] and -1.82% (inactive) in assay [6].
On to `COc1ccc(CCN(Cc2cc3cccc(C)c3[nH]c2=O)C(=O)N2CCCC2)cc1OC`, for which the viability in assay [1] is 106% (inactive); in assay [2], 104% (inactive); in assay [3], 98.8% (inactive); in assay [4] (setting [7]), 97.3%; in assay [4] (setting [8]), 98.8%. In assay [4] (H69AR cells + 2 uM doxorubicin), the differential viability (reversal) is 1.51% (inactive). The inhibition was -2.6% (inactive) in assay [5] and -0.36% (inactive) in assay [6].
With `CN(CC(=O)Nc1cccnc1)S(=O)(=O)c1cc(Cl)ccc1Cl`, the viability in assay [1] is 104% (inactive); in assay [2] it was 105% (inactive); in assay [3] it was 91.7% (inactive); in assay [4] (setting [7]) it was 99.2%; in assay [4] (setting [8]), 91.7%. The differential viability (reversal) in assay [4] (H69AR cells + 2 uM doxorubicin) is -7.51% (inactive). The results for the inhibition in assay [5] and in assay [6] were -0.14% (inactive) and 6.73% (inactive), respectively.
For the compound `COCCc1ccc(OCC(O)CNC(C)C)cc1` (centres undefined), the viability in assay [1] was 117% (inactive); in assay [2], 70.4% (inactive); in assay [3], 98.3% (inactive); in assay [4] (setting [7]), 106%; in assay [4] (setting [8]), 98.3%. Moreover, the differential viability (reversal) in assay [4] (H69AR cells + 2 uM doxorubicin) is -7.28% (inactive). In addition, the inhibition in assay [5] is -2.86% (inactive); in assay [6], 1.33% (inactive).
Take `Cc1cc(C)c2nc(C(F)(F)F)nc(NCCCN3CCCC3=O)c2c1`: the viability in assay [1] was 113% (inactive); in assay [2], 51.4% (inactive); in assay [3], 83.7% (inactive); in assay [4] (setting [7]), 92.7%; in assay [4] (setting [8]), 83.7%. In assay [4] (H69AR cells + 2 uM doxorubicin), the differential viability (reversal) is -9.04% (inactive). The inhibition in assay [5] is -4.38% (inactive); in assay [6], 0.65% (inactive).
